Compound activity from PubChem.
Compounds with a hit are over-represented: about 1.8% of the library has one in this group of screens.
M4 PAM – CHRM4 positive allosteric modulation; 360,000 tested, 0.4% active; CHO-K1 hM4/Gqi5, Fluo-8 calcium fluorescence, ACh EC20; 0% = ACh EC20, 100% = maximal ACh; activation, % at 3 µM;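 active = activation above its plate's cutoff, the mean activation of sample wells plus 3 SD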
CHRM4 antagonist – CHRM4 antagonism in calcium assay; P08173; CHO-hM4 cells, ACh EC80, Fluo-8 calcium fluorescence; inhibition, % at 3 µM; 360,000 tested, 0.73% active; AID 624125;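 active = inhibition above its plate's cutoff, the mean inhibition of sample wells plus 3 SD, cut at about 27% in these data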
M5 PAM – CHRM5 positive allosteric modulation | P08912 | CHO-K1 hM5, Fluo-8 calcium, ACh EC20 PAM; 0% = ACh EC20, 100% = ACh EC100 | activation, % at 3 µM | 360,000 tested, 0.3% active | AID 624038;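 active = activation above the run cutoff, the mean activation of all test compounds plus 3 SD, cut at about 18% in these data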
Target sequence (P08912 whole entry, looked up): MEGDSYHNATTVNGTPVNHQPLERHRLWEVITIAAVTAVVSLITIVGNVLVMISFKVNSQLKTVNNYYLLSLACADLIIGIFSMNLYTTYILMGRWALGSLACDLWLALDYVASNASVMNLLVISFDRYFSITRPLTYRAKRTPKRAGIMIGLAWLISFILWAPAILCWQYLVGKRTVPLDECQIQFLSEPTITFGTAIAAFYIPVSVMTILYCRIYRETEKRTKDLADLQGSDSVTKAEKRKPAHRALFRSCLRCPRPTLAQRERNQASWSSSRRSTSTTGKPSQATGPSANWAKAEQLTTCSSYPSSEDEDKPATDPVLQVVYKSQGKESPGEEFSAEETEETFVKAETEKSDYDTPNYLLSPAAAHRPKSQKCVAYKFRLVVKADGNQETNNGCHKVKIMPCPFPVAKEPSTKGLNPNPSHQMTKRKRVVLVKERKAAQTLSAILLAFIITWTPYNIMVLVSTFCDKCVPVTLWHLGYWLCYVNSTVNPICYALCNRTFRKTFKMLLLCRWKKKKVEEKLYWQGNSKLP
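Replicates: One well per compound, no replicates | System: Human M5 receptor in CHO-K1 cells | Benchmarks: Low control EC20 acetylcholine (0%), high control EC100 acetylcholine (100%) | Probe or stimulus: Acetylcholine, EC20 level | Times: Fluo-8 loading 80 min at 37 °C plus 30 min room temperature | Signal: Intracellular calcium via Fluo-8 fluorescence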
CHRM5 antagonist – antagonists of human muscarinic M5 receptor (CHRM5); CHO-hM5 cells, Fluo-8 calcium fluorescence, ACh EC80; 360,000 tested, 0.59% active; inhibition, % at 3 µM;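 active = inhibition above a per-plate cutoff, the mean of that plate's test compounds plus 3 SD, cut at about 27% in these data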
M5 ag – CHRM5 agonism in calcium assay. P08912. CHO-K1 hM5 cells, Fluo-8 calcium fluorescence; 0% DMSO wells, 100% maximal acetylcholine response. activation, % at 3 µM. 360,000 tested, 0.19% active;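 active = activation above the run's mean over test compounds plus 3 SD, cut at about 23% in these data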;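 also: signal is peak over basal fluorescence ratio across the kinetic read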
CHRM4 agonist – CHRM4 agonism in calcium assay; P08173; CHO-K1 hM4/Gqi5, Fluo-8 calcium fluorescence; vehicle 0%, full acetylcholine response 100%; activation, % at 3 µM; 360,000 tested, 0.14% active; AID 624127;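 active = activation above the run mean over all test wells plus 3 SD, cut at about 32% in these data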;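 also: peak over basal fluorescence ratio per well then scaled between controls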
Large screens that a line does not name were inactive.

Cc1cc(=O)n2nc(N3CCCC(C(=O)NCCCN4CCc5ccccc5C4)C3)sc2n1 (configuration not stated)	CHRM4 antagonist 28.1
COC1=CC(C)C2CC3OC(O)CC4C(C)=C(OC)C(=O)C(C2(C)C1=O)C34C (configuration not stated)	none
COc1ccc(CN(C)C(=O)c2cccc(Oc3ccccc3)c2)c(OC)c1OC	CHRM5 antagonist 29.8
CC1Cc2ccccc2N1S(=O)(=O)c1cccc(C(=O)NCc2ccco2)c1 (configuration not stated)	none
COC(=O)c1cc(NC(=O)/C=C/c2ccc3c(c2)OCO3)cc(C(=O)OC)c1	CHRM4 antagonist 35.7
COc1ccc(-c2cc(-c3nc4ccccn4c3NCc3ccccc3)ccc2OC)cc1	CHRM4 antagonist 84.0, CHRM5 antagonist 48.2
COc1cccc(C2=NCCc3cc4c(cc32)OCO4)c1OC	none
O=C(/C=C/c1c(F)cccc1Cl)NCCCN1CCOCC1	M4 PAM 16.5
CCOC(=O)N1CCN(CC(O)COc2ccc3c(c2)CCC3)CC1 (configuration not stated)	none
CCC1CCCCN1CCCNC(=O)c1cn(CC)c2ccc(S(=O)(=O)N(C)C3CCCCC3)cc2c1=O (configuration not stated)	CHRM4 antagonist 33
CSc1ccccc1-c1ccc2nccn2c1	none
CN1CCN(NC(=O)c2cc(Br)ccc2Cl)CC1	CHRM5 antagonist 27
CCCCCCCCNC(=S)NCCN1CCCCC1	none
CCCSc1ccc(-c2nn(-c3ccccc3)cc2/C=C(/C#N)C(=O)N2CCOCC2)cc1	M5 PAM 44.2
CCOc1cc(/C=N\NC(=O)CC(=O)NCCc2ccccc2)ccc1O	CHRM5 antagonist 29.2
CCN(CC)Cc1ccccc1Sc1ccccc1	CHRM4 antagonist 52.9, CHRM5 antagonist 99.0
CC(=O)CC(=O)Nc1ccn(-c2ccccc2)n1	M5 PAM 20
O=S1(=O)CC(O)C(Nc2ccc(Cl)cc2)C1 (configuration not stated)	none
COc1ccc(OCCOC(=O)CNC(=O)c2cccc(C)c2)cc1	none
Cc1ccc(S(=O)(=O)n2nnc3ccccc32)c(C)c1C	M4 PAM 24.4
COc1ccc(NC(=O)c2cc(-c3ccccn3)nc3ccccc23)c(OC)c1	CHRM5 antagonist 27.4
O=C(COC(=O)CSc1ccc(Cl)cc1)NCCc1ccccc1	M4 PAM 24
O=C(CCC1CCN(Cc2ccccc2O)CC1)NC1CC1	M5 PAM 21
O=C(NC1CC1)c1cccc2c1C(=O)c1ccc(N3CCC(Cc4ccccc4)CC3)cc1S2(=O)=O	CHRM4 antagonist 27.4
COc1ccc2c(c1)CC(N1CCN(C)CC1)c1cc(OC)ccc1S2 (configuration not stated)	none
Cn1c(=O)c2c(nc(SCCN3CCOCC3)n2C)n(C)c1=O	none
Cn1c(=O)c2c(O)cc(=O)[nH]c2n(-c2ccccc2)c1=O	none
O=C(NC1CCSC1)c1cccc(Cl)c1 (configuration not stated)	none
CC1CCN(CCCCOc2ccc(C(C)(C)C)cc2)CC1	CHRM4 antagonist 30
CCSc1ccc(-c2nn(-c3ccccc3)cc2/C=C(/C#N)C(=O)NC)cc1	none
O=C(O)CCC(=O)Nc1sc2c(c1C(=O)Nc1ccccc1)CCCCC2	CHRM4 antagonist 39.5
N#Cc1cc(-c2ccccc2)nc(N2CCNCC2)n1	none
CC1(C(=O)Nc2cccc3ccccc23)CC1(Br)Br (configuration not stated)	CHRM5 antagonist 31.3
CC12CCC3c4ccccc4CCC3(CO1)C2 (configuration not stated)	none
CCN(CC)CCNC(=O)c1ccc(NC(=O)c2cn(-c3ccccc3)nc2-c2cccs2)cc1	none
C[N+]1(CC(O)c2ccccc2)CCCCCC1 (configuration not stated)	none
CCOCCCNC(=O)Cn1ncc2c(=O)oc3ccccc3c21	CHRM4 antagonist 39.1
CC(C)=CCC[C@H](C)C[C@@H]1Cc2[nH]c(=S)[nH]c(=O)c2[C@@H](c2ccc(F)cc2)O1	none
CCC(Oc1nc2ccccc2nc1-c1ccccc1NC(C)=O)C(=O)c1ccccc1 (configuration not stated)	M4 PAM 33
COc1ccccc1C(CNC(=O)c1cccc(S(=O)(=O)N2CCCc3ccccc32)c1)N(C)C (configuration not stated)	CHRM5 antagonist 67.4
CN(C)CCCN(C(=O)CCc1ccccc1)c1nc2ccc(F)cc2s1	none
CC(Sc1ccc(S(=O)(=O)N2CCOCC2)cc1[N+](=O)[O-])C(=O)O (configuration not stated)	M4 PAM 23
CSc1ccccc1NC(=O)CN1CCCCC1C (configuration not stated)	CHRM5 antagonist 35.0
O=[N+]([O-])c1ccc(CN2CCC(Cc3ccccc3)CC2)cc1	none
COc1ccccc1N1CCN(C(=O)c2oc3c(c2C)C(=O)CC(C)(C)C3)CC1	CHRM5 antagonist 29.5
COC(=O)[C@]1(Cc2ccccc2)N[C@H](CN(C)C(=O)c2ccc(C(C)(C)C)cc2)[C@@H]2C(=O)N(Cc3ccccc3)C(=O)[C@@H]21	none
O=C1/C(=C\c2cccc(O)c2O)SC(=S)N1Cc1ccccc1	none
CC(C)Cc1nnc(NS(=O)(=O)c2ccc(Cl)cc2)s1	M4 PAM 16
O=C(Cn1ncc2c([nH]c3ccccc32)c1=O)NCCc1ccccc1	M4 PAM 19.3
CC(=O)Nc1ccc(S(=O)(=O)N2CCC(C(=O)NCCC(=O)Nc3ccccc3)CC2)cc1	M5 PAM 19.6
CSc1nc(N)nc(SCC(=O)c2ccccc2)c1C#N	none
O=C1OCC/C1=C\NCCCN/C=C1\CCOC1=O	none
COc1cccc(/C=C/C(=O)OCC(=O)Nc2ccc(Cl)c(S(=O)(=O)N(C)C)c2)c1OC	none
CC(C)(C)c1ccc(C(=O)N2[C@H](COCc3ccccc3)C=CS2(=O)=O)cc1	none
O=C1C=CC(=O)N1c1ccc2c(c1)Cc1cc(F)ccc1-2	CHRM4 antagonist 37.4
O=c1c(/C=C(\O)c2ccccc2)nc2ccccc2n1-c1ccccc1	CHRM4 antagonist 39
